Source: ChEMBL document CHEMBL5724801, “EUbOPEN Chemogenomics Library - Multiplex” (2024)
Values joined by “and” are separate entries in the source; they are usually repeats but may differ in a detail not shown here. Equal entries are not always repeated.

Each compound was assayed on HEK-293T (assay: Multiplex assay against HEK293T). Details: human, 12 h, 1 µM, compound concentration 1 uM.
Assay type: toxicity, cell-based
How it was run: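 Live cells were stained at seeding with Hoechst33342, BioTracker Green Microtubule Cytoskeleton Dye, MitoTracker Red and Annexin V Alexa Fluor 680, then imaged on a CQ1 microscope at 37°C and 5% CO2 after compound addition. CellPathfinder machine-learning gating split cells into Hoechst high-intensity objects or normal cells. Normal cells were split into healthy, pyknosed or fragmented nuclei, and pyknosed cells into mitotic or apoptotic. Tubulin, mitochondrial-mass and membrane-permeability phenotypes are per cents of healthy-nucleus cells.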

Row | SMILES | Population Apoptotic (%) | Population Fragmented Nuclei (%) | Population Healthy Nuclei (%) | Population Hoechst High Intensity Objects (%) | Population Membrane Permeable-Phenotype (%) | Population Mitochondria Different-Phenotype (%) | Population Mitotic Cells (%) | Population Normal (%) | Population Pyknosed Nuclei (%) | Population Tubulin-Different-Phenotype (%)
1 | CSc1ccccc1N1CCN(CCCCCC(=O)NC2CCCc3ccccc32)CC1.Cl (stereo not drawn) | 45% | 6% | 74% | 8% and 12% | 0 | 68% and 75% | 54% | 91% and 87% | 18% and 19% | 59% and 43%
2 | COCCCN1CCC(NC(=O)c2cc(Cl)c(N)c3c2OCC3)CC1 [PRUCALOPRIDE] | 22% and 31% | 10% and 4% | 80% and 82% | 8% and 7% | 0 | 36% and 59% | 77% and 68% | 91% and 92% | 9% and 12% | 21% and 16%
3 | C[C@@H]1CC(=O)Nc2cccc(-c3ccc4c(c3)c(-c3cnn(C)c3)nn4C)c2N1 | 36% and 60% | 7% and 5% | 76% and 77% | 7% | 0 | 51% and 65% | 63% and 39% | 92% | 16% | 39% and 26%

Same assay, conditions: human, 12 h, 1 µM, compound concentration 1 uM

Row | SMILES | Total Cell Count
4 | CSc1ccccc1N1CCN(CCCCCC(=O)NC2CCCc3ccccc32)CC1.Cl (stereo not drawn) | 391 and 322
5 | COCCCN1CCC(NC(=O)c2cc(Cl)c(N)c3c2OCC3)CC1 [PRUCALOPRIDE] | 416 and 397
6 | C[C@@H]1CC(=O)Nc2cccc(-c3ccc4c(c3)c(-c3cnn(C)c3)nn4C)c2N1 | 305 and 349

Same assay, conditions: human, 12 h, 10 µM, compound concentration 10 uM

Row | SMILES | Population Apoptotic (%) | Population Fragmented Nuclei (%) | Population Healthy Nuclei (%) | Population Hoechst High Intensity Objects (%) | Population Membrane Permeable-Phenotype (%) | Population Mitochondria Different-Phenotype (%) | Population Mitotic Cells (%) | Population Normal (%) | Population Pyknosed Nuclei (%) | Population Tubulin-Different-Phenotype (%)
7 | CSc1ccccc1N1CCN(CCCCCC(=O)NC2CCCc3ccccc32)CC1.Cl (stereo not drawn) | 80% and 79% | 8% and 5% | 68% and 74% | 15% and 16% | 0 | 97% | 20% | 84% and 83% | 22% and 19% | 59% and 65%
8 | COCCCN1CCC(NC(=O)c2cc(Cl)c(N)c3c2OCC3)CC1 [PRUCALOPRIDE] | 37% and 56% | 8% and 10% | 74% and 72% | 4% and 10% | 0 | 59% and 75% | 62% and 43% | 95% and 89% | 17% | 43% and 35%
9 | C[C@@H]1CC(=O)Nc2cccc(-c3ccc4c(c3)c(-c3cnn(C)c3)nn4C)c2N1 | 49% and 38% | 8% and 5% | 74% and 77% | 5% and 12% | 0 | 72% and 86% | 50% and 62% | 94% and 87% | 17% and 16% | 62% and 56%

Same assay, conditions: human, 12 h, 10 µM, compound concentration 10 uM

Row | SMILES | Total Cell Count
10 | CSc1ccccc1N1CCN(CCCCCC(=O)NC2CCCc3ccccc32)CC1.Cl (stereo not drawn) | 316 and 304
11 | COCCCN1CCC(NC(=O)c2cc(Cl)c(N)c3c2OCC3)CC1 [PRUCALOPRIDE] | 421 and 261
12 | C[C@@H]1CC(=O)Nc2cccc(-c3ccc4c(c3)c(-c3cnn(C)c3)nn4C)c2N1 | 384 and 345

Same assay, conditions: human, 24 h, 1 µM, compound concentration 1 uM

Row | SMILES | Population Apoptotic (%) | Population Fragmented Nuclei (%) | Population Healthy Nuclei (%) | Population Hoechst High Intensity Objects (%) | Population Membrane Permeable-Phenotype (%) | Population Mitochondria Different-Phenotype (%) | Population Mitotic Cells (%) | Population Normal (%) | Population Pyknosed Nuclei (%) | Population Tubulin-Different-Phenotype (%)
13 | CSc1ccccc1N1CCN(CCCCCC(=O)NC2CCCc3ccccc32)CC1.Cl (stereo not drawn) | 36% and 41% | 8% | 79% and 75% | 4% and 7% | 0% | 50% and 70% | 63% and 58% | 95% and 92% | 11% and 16% | 41% and 44%
14 | COCCCN1CCC(NC(=O)c2cc(Cl)c(N)c3c2OCC3)CC1 [PRUCALOPRIDE] | 20% and 28% | 11% and 8% | 78% and 84% | 5% and 4% | 1% and 0% | 18% and 39% | 79% and 71% | 94% and 95% | 10% and 6% | 14% and 10%
15 | C[C@@H]1CC(=O)Nc2cccc(-c3ccc4c(c3)c(-c3cnn(C)c3)nn4C)c2N1 | 38% and 50% | 10% and 8% | 74% and 79% | 7% and 6% | 0% | 37% and 48% | 61% and 50% | 92% and 93% | 14% and 11% | 20% and 16%

Same assay, conditions: human, 24 h, 1 µM, compound concentration 1 uM

Row | SMILES | Total Cell Count
16 | CSc1ccccc1N1CCN(CCCCCC(=O)NC2CCCc3ccccc32)CC1.Cl (stereo not drawn) | 508 and 356
17 | COCCCN1CCC(NC(=O)c2cc(Cl)c(N)c3c2OCC3)CC1 [PRUCALOPRIDE] | 590 and 546
18 | C[C@@H]1CC(=O)Nc2cccc(-c3ccc4c(c3)c(-c3cnn(C)c3)nn4C)c2N1 | 395 and 422

Same assay, conditions: human, 24 h, 10 µM, compound concentration 10 uM

Row | SMILES | Population Apoptotic (%) | Population Fragmented Nuclei (%) | Population Healthy Nuclei (%) | Population Hoechst High Intensity Objects (%) | Population Membrane Permeable-Phenotype (%) | Population Mitochondria Different-Phenotype (%) | Population Mitotic Cells (%) | Population Normal (%) | Population Pyknosed Nuclei (%) | Population Tubulin-Different-Phenotype (%)
19 | CSc1ccccc1N1CCN(CCCCCC(=O)NC2CCCc3ccccc32)CC1.Cl (stereo not drawn) | 75% and 69% | 5% and 7% | 70% and 73% | 21% and 20% | 0 | 98% and 97% | 24% and 30% | 78% and 79% | 23% and 18% | 53% and 48%
20 | COCCCN1CCC(NC(=O)c2cc(Cl)c(N)c3c2OCC3)CC1 [PRUCALOPRIDE] | 28% and 50% | 8% and 13% | 77% and 73% | 4% and 9% | 0 | 48% and 51% | 71% and 50% | 95% and 90% | 13% and 12% | 32% and 25%
21 | C[C@@H]1CC(=O)Nc2cccc(-c3ccc4c(c3)c(-c3cnn(C)c3)nn4C)c2N1 | 43% and 57% | 9% and 8% | 76% and 72% | 2% and 5% | 0 | 62% and 68% | 56% and 42% | 97% and 94% | 13% and 19% | 37% and 28%

Same assay, conditions: human, 24 h, 10 µM, compound concentration 10 uM

Row | SMILES | Total Cell Count
22 | CSc1ccccc1N1CCN(CCCCCC(=O)NC2CCCc3ccccc32)CC1.Cl (stereo not drawn) | 303 and 315
23 | COCCCN1CCC(NC(=O)c2cc(Cl)c(N)c3c2OCC3)CC1 [PRUCALOPRIDE] | 531 and 341
24 | C[C@@H]1CC(=O)Nc2cccc(-c3ccc4c(c3)c(-c3cnn(C)c3)nn4C)c2N1 | 472 and 381

Same assay, conditions: human, 48 h, 1 µM, compound concentration 1 uM

Row | SMILES | Population Apoptotic (%) | Population Fragmented Nuclei (%) | Population Healthy Nuclei (%) | Population Hoechst High Intensity Objects (%) | Population Membrane Permeable-Phenotype (%) | Population Mitochondria Different-Phenotype (%) | Population Mitotic Cells (%) | Population Normal (%) | Population Pyknosed Nuclei (%) | Population Tubulin-Different-Phenotype (%)
25 | CSc1ccccc1N1CCN(CCCCCC(=O)NC2CCCc3ccccc32)CC1.Cl (stereo not drawn) | 32% and 45% | 10% | 78% and 76% | 4% and 6% | 0% | 39% and 59% | 67% and 54% | 95% and 93% | 10% and 13% | 27% and 31%
26 | COCCCN1CCC(NC(=O)c2cc(Cl)c(N)c3c2OCC3)CC1 [PRUCALOPRIDE] | 24% and 21% | 15% and 11% | 76% and 81% | 2% and 1% | 1% and 0% | 16% and 15% | 75% and 78% | 97% and 98% | 7% and 6% | 11% and 9%
27 | C[C@@H]1CC(=O)Nc2cccc(-c3ccc4c(c3)c(-c3cnn(C)c3)nn4C)c2N1 | 33% and 30% | 11% and 9% | 80% and 81% | 1% and 2% | 0% | 23% and 30% | 66% and 69% | 98% and 97% | 7% and 9% | 13%

Same assay, conditions: human, 48 h, 1 µM, compound concentration 1 uM

Row | SMILES | Total Cell Count
28 | CSc1ccccc1N1CCN(CCCCCC(=O)NC2CCCc3ccccc32)CC1.Cl (stereo not drawn) | 747 and 471
29 | COCCCN1CCC(NC(=O)c2cc(Cl)c(N)c3c2OCC3)CC1 [PRUCALOPRIDE] | 1001 and 832
30 | C[C@@H]1CC(=O)Nc2cccc(-c3ccc4c(c3)c(-c3cnn(C)c3)nn4C)c2N1 | 627 and 593

Same assay, conditions: human, 48 h, 10 µM, compound concentration 10 uM

Row | SMILES | Population Apoptotic (%) | Population Fragmented Nuclei (%) | Population Healthy Nuclei (%) | Population Hoechst High Intensity Objects (%) | Population Membrane Permeable-Phenotype (%) | Population Mitochondria Different-Phenotype (%) | Population Mitotic Cells (%) | Population Normal (%) | Population Pyknosed Nuclei (%) | Population Tubulin-Different-Phenotype (%)
31 | CSc1ccccc1N1CCN(CCCCCC(=O)NC2CCCc3ccccc32)CC1.Cl (stereo not drawn) | 76% and 56% | 11% and 13% | 73% | 28% and 18% | 0% | 97% and 93% | 23% and 43% | 71% and 81% | 14% and 13% | 67% and 56%
32 | COCCCN1CCC(NC(=O)c2cc(Cl)c(N)c3c2OCC3)CC1 [PRUCALOPRIDE] | 20% and 35% | 16% | 77% and 75% | 1% and 3% | 1% and 0% | 32% and 31% | 79% and 64% | 98% and 96% | 6% and 7% | 16% and 15%
33 | C[C@@H]1CC(=O)Nc2cccc(-c3ccc4c(c3)c(-c3cnn(C)c3)nn4C)c2N1 | 43% and 42% | 13% and 12% | 80% and 78% | 4% and 2% | 0% | 44% and 53% | 56% and 57% | 95% and 97% | 6% and 9% | 16% and 20%

Same assay, conditions: human, 48 h, 10 µM, compound concentration 10 uM

Row | SMILES | Total Cell Count
34 | CSc1ccccc1N1CCN(CCCCCC(=O)NC2CCCc3ccccc32)CC1.Cl (stereo not drawn) | 365 and 385
35 | COCCCN1CCC(NC(=O)c2cc(Cl)c(N)c3c2OCC3)CC1 [PRUCALOPRIDE] | 772 and 528
36 | C[C@@H]1CC(=O)Nc2cccc(-c3ccc4c(c3)c(-c3cnn(C)c3)nn4C)c2N1 | 636 and 521
